# According to ChEMBL document CHEMBL5104118, “Structure-activity relationships of hydrophobic alkyl acrylamides as tissue transglutaminase inhibitors” (RSC Med Chem, 2022):
# Activity calls are given as the source filed them. No cut-off for these calls is given here.
# Experiments:
# [1] = biological target: T1, Protein-glutamine gamma-glutamyltransferase (Homo sapiens) (UniProt P21980); experiment: Inhibition of GTP binding to recombinant human TG2 expressed in Escherichia coli incubated for 30 mins by GTP-gamma-S BODIPY assay
# T1 sequence (whole entry): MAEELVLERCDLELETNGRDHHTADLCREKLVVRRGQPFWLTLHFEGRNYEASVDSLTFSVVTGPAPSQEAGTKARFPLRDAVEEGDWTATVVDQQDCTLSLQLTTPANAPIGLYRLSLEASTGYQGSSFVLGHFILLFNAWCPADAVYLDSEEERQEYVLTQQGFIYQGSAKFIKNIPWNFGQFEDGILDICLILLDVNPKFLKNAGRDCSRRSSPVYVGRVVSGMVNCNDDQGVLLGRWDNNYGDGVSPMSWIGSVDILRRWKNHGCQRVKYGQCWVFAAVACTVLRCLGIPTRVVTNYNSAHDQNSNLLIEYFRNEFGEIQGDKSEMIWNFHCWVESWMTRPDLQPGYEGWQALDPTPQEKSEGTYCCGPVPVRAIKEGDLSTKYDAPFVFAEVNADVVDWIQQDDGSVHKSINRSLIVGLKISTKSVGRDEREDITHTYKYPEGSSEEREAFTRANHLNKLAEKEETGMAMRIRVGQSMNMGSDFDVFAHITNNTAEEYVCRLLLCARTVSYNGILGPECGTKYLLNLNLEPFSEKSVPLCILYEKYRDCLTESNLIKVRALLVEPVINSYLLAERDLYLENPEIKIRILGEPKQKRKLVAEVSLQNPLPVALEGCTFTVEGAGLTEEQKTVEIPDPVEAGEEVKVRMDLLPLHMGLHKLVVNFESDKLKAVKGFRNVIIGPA
# [2] = biological target: T1, Protein-glutamine gamma-glutamyltransferase (Homo sapiens); experiment: Inhibition of recombinant human TG2 expressed in Escherichia coli assessed as Kinact/Ki ratio using Cbz-Glu(gamma-p-nitrophenyl ester)Gly (AL5) as substrate by colorimetric assay
# Summary of the method: (§1)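 Kitz–Wilson conditions, triplicate, 25 °C: 50 mM MOPS pH 6.9, 7.5 mM CaCl2, 100 μM AL5, inhibitor 0.5–900 μM (varies by inhibitor), DMSO ≤5% v/v final; started with 5 mU/mL TG2; p-nitrophenolate read at 405 nm for 20 min. Mono-exponential fits give kobs; kobs vs [I] fitted to saturation model with α = 1+[S]/KM (KM 10 μM), giving kinact and KI; double reciprocal if unsaturated.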
# [3] = biological target: T1, Protein-glutamine gamma-glutamyltransferase (Homo sapiens); experiment: Inhibition of recombinant human TG2 expressed in Escherichia coli assessed as Kinact using Cbz-Glu(gamma-p-nitrophenyl ester)Gly (AL5) as substrate by colorimetric assay; summary of the method: as §1
# [4] = biological target: T2, Protein-glutamine gamma-glutamyltransferase (Homo sapiens, UniProt P21980); experiment: Inhibition of recombinant human TG2 expressed in Escherichia coli assessed as inhibition constant using Cbz-Glu(gamma-p-nitrophenyl ester)Gly (AL5) as substrate by colorimetric assay; summary of the method: as §1
# T2 sequence (P21980 whole entry): T1 sequence (whole entry)
Compound,inhibition [1],Ratio [2],Kinact [3],Ki [4]
C=CC(=O)NCCCCCC(=O)N1CCN(C(=O)C23CC4CC(CC(C4)C2)C3)CC1,,9.5 10^3/M/min,0.36 min⁻¹,38 µM
C=CC(=O)NCCC(=O)N1CCN(S(=O)(=O)c2cccc3c(N(C)C)cccc23)CC1,,3.9 10^3/M/min,0.25 min⁻¹,64.5 µM
C=CC(=O)NCCCCC(=O)N1CCN(S(=O)(=O)c2cccc3c(N(C)C)cccc23)CC1,,13.1 10^3/M/min,0.55 min⁻¹,42 µM
C=CC(=O)NCCCCC(=O)N1CCN(C(=O)c2cccc3ccccc23)CC1,,3.1 10^3/M/min,0.44 min⁻¹,142 µM
C=CC(=O)NCCCC(=O)N1CCN(C(=O)c2cccc3ccccc23)CC1,,3.3 10^3/M/min,0.45 min⁻¹,134 µM
C=CC(=O)NCCCCCC(=O)N1CCN(C(=O)c2cccc3ccccc23)CC1,,4.2 10^3/M/min,0.46 min⁻¹,109 µM
C=CC(=O)NCCCC(=O)N1CCN(S(=O)(=O)c2cccc3c(N(C)C)cccc23)CC1,,7.3 10^3/M/min,0.54 min⁻¹,74.2 µM
C=CC(=O)NCCC(=O)N1CCN(C(=O)c2cccc3ccccc23)CC1,,2.4 10^3/M/min,0.13 min⁻¹,51.6 µM

# The next compounds have a lower Ki [4] than those just listed; values first:
inhibition [1],Ratio [2],Kinact [3],Ki [4],Compound
Active,412 10^3/M/min,1.34 min⁻¹,3.2 µM,C=CC(=O)NCC(=O)N1CCN(C(=O)C23CC4CC(CC(C4)C2)C3)CC1
,41.9 10^3/M/min,0.19 min⁻¹,4.5 µM,C=CC(=O)NCCCCC(=O)N1CCN(C(=O)C23CC4CC(CC(C4)C2)C3)CC1
Active,108 10^3/M/min,0.7 min⁻¹,6.51 µM,C=CC(=O)NCC(=O)N1CCN(S(=O)(=O)c2cccc3ccccc23)CC1
Active,27.5 10^3/M/min,0.69 min⁻¹,25 µM,C=CC(=O)NCC(=O)N1CCN(C(=O)c2cccc3ccccc23)CC1
Active,1510 10^3/M/min,2.25 min⁻¹,1.49 µM,C=CC(=O)NCC(=O)N1CCN(S(=O)(=O)c2cccc3c(N(C)C)cccc23)CC1
,8.6 10^3/M/min,0.23 min⁻¹,27.4 µM,C=CC(=O)NCCCCCC(=O)N1CCN(S(=O)(=O)c2cccc3c(N(C)C)cccc23)CC1
